Measured values from ChEMBL document CHEMBL3877325, “Novel salicylanilides from 4,5-dihalogenated salicylic acids: Synthesis, antimicrobial activity and cytotoxicity” (Bioorg Med Chem, 2017).
Converted amounts (≈) assume the structure as drawn.

Key:
[1] = system: Mycobacterium tuberculosis; test: Antimycobacterial activity against Mycobacterium tuberculosis H37Rv My 331/88 after 14 days by micromethod; format: functional; conditions: H37Rv My 331/88, 336 h
Method in brief: (§1)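 MIC micromethod in Šula's semisynthetic medium at 37 °C, read after 14 and 21 days. Compounds added as DMSO solutions at 500 down to 0.5 µM (twofold-type series: 500, 250, 125, 62.5, 32, 16, 8, 4, 2, 1, 0.5 µM). Isoniazid standard given in sterile water.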

[2] = system: Mycobacterium tuberculosis; test: Antimycobacterial activity against Mycobacterium tuberculosis H37Rv My 331/88 after 21 days by micromethod; format: functional; conditions: H37Rv My 331/88, 504 h; method in brief: as §1
Mycobacterium avium [3] = test: Antimycobacterial activity against Mycobacterium avium My 330/80 after 14 days by micromethod; format: functional; conditions: My 330/80, 336 h
Method in brief: (§2)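 M. avium My 330/80 (collection strain) inoculated at 10^-5 dilution into Šula's semisynthetic medium. Compounds added from DMSO solutions at 500, 250, 125, 62.5, 32, 16, 8, 4, 2, 1 and 0.5 µM. MIC determined by micromethod at 37 °C, read after 14 and 21 days.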

Mycobacterium avium [4] = test: Antimycobacterial activity against Mycobacterium avium My 330/80 after 21 days by micromethod; format: functional; conditions: My 330/80, 504 h; method in brief: as §2
Mycobacterium kansasii [5] = test: Antimycobacterial activity against Mycobacterium kansasii isolate 235/80 after 7 days by micromethod; format: functional; conditions: isolate 235/80, 168 h
Method in brief: (§3)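 MIC in Šula's semisynthetic medium at 37 °C, read after 7, 14 and 21 days. Inoculum is strain dilution 10^-4; 235/80 is a collection strain and 6509/96 a clinical isolate. Compounds are added as DMSO solutions at 500, 250, 125, 62.5, 32, 16, 8, 4, 2, 1 and 0.5 µM. INH (in sterile water) and PAS are the reference drugs.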

Mycobacterium kansasii [6] = test: Antimycobacterial activity against Mycobacterium kansasii isolate 235/80 after 14 days by micromethod; format: functional; conditions: isolate 235/80, 336 h; method in brief: as §3
Mycobacterium kansasii [7] = test: Antimycobacterial activity against Mycobacterium kansasii isolate 235/80 after 21 days by micromethod; format: functional; conditions: isolate 235/80, 504 h; method in brief: as §3
Mycobacterium kansasii [8] = test: Antimycobacterial activity against Mycobacterium kansasii isolate 6509/96 after 7 days by micromethod; format: functional; conditions: isolate 6509/96, 168 h; method in brief: as §3
Mycobacterium kansasii [9] = test: Antimycobacterial activity against Mycobacterium kansasii isolate 6509/96 after 14 days by micromethod; format: functional; conditions: isolate 6509/96, 336 h; method in brief: as §3
Mycobacterium kansasii [10] = test: Antimycobacterial activity against Mycobacterium kansasii isolate 6509/96 after 21 days by micromethod; format: functional; conditions: isolate 6509/96, 504 h; method in brief: as §3
[11] = Cytotoxicity against human HepG2 cells assessed as reduction in cell viability after 24 hrs by MTS assay; format: toxicity, cell-based
Method in brief: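 HepG2 cells (passages 33-37) are grown in MEM with 10% FBS, L-glutamine and non-essential amino acids. They are seeded at 1 × 10^4 cells/well and treated next day with 0.1-100 µM in triplicate for 24 h at 37 °C, 5% CO2. MTS reagent is added for 2 h and A490 read.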

[12] = Selectivity index, ratio of IC50 for human HepG2 cells to MIC for Mycobacterium tuberculosis H37Rv after 21 days; format: toxicity, cell-based; conditions: HepG2 cells versus Mycobacterium tuberculosis H37Rv, read-out: Selectivity Index
Method in brief: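 HepG2 cells (passages 33-37) seeded at 1 × 10^4 per well and treated next day with 0.1–100 µM in triplicate. After 24 h at 37 °C, 5% CO2, MTS reagent added for 2 h and absorbance read at 490 nm. IC50 taken from viability relative to untreated control, then divided by the 21-day H37Rv MIC.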

Structure (SMILES)	MIC [1] [µM]	MIC [2] [µM]	MIC (Mycobacterium avium [3]) [µM]	MIC (Mycobacterium avium [4]) [µM]	MIC (Mycobacterium kansasii [5]) [µM]	MIC (Mycobacterium kansasii [6]) [µM]	MIC (Mycobacterium kansasii [7]) [µM]	MIC (Mycobacterium kansasii [8]) [µM]	MIC (Mycobacterium kansasii [9]) [µM]	MIC (Mycobacterium kansasii [10]) [µM]	IC50 at 24 h [11] [µM]	selectivity ratio at 504 h [12]
O=C(Nc1ccc(Br)cc1)c1cc(Cl)c(Cl)cc1O	2 (≈ 0.722 µg/mL)	4 (≈ 1.44 µg/mL)	32 (≈ 11.6 µg/mL)	32 (≈ 11.6 µg/mL)	8 (≈ 2.89 µg/mL)	8 (≈ 2.89 µg/mL)	8 (≈ 2.89 µg/mL)	8 (≈ 2.89 µg/mL)	8 (≈ 2.89 µg/mL)	8 (≈ 2.89 µg/mL)	21.4	5.35
O=C(Nc1cc(C(F)(F)F)cc(C(F)(F)F)c1)c1cc(Br)c(Cl)cc1O	2 (≈ 0.925 µg/mL)	4 (≈ 1.85 µg/mL)	16 (≈ 7.4 µg/mL)	32 (≈ 14.8 µg/mL)	8 (≈ 3.7 µg/mL)	8 (≈ 3.7 µg/mL)	8 (≈ 3.7 µg/mL)	8 (≈ 3.7 µg/mL)	8 (≈ 3.7 µg/mL)	8 (≈ 3.7 µg/mL)	5.07	1.27
O=C(Nc1ccc(Cl)c(Cl)c1)c1cc(Br)c(Cl)cc1O	2 (≈ 0.791 µg/mL)	4 (≈ 1.58 µg/mL)	125 (≈ 49.4 µg/mL)	125 (≈ 49.4 µg/mL)	8 (≈ 3.16 µg/mL)	8 (≈ 3.16 µg/mL)	8 (≈ 3.16 µg/mL)	8 (≈ 3.16 µg/mL)	8 (≈ 3.16 µg/mL)	8 (≈ 3.16 µg/mL)	7.65	1.91
O=C(Nc1ccc(C(F)(F)F)cc1)c1cc(Br)c(Cl)cc1O	1 (≈ 0.395 µg/mL)	2 (≈ 0.789 µg/mL)	32 (≈ 12.6 µg/mL)	62.5 (≈ 24.7 µg/mL)	4 (≈ 1.58 µg/mL)	4 (≈ 1.58 µg/mL)	4 (≈ 1.58 µg/mL)	4 (≈ 1.58 µg/mL)	4 (≈ 1.58 µg/mL)	4 (≈ 1.58 µg/mL)	11	5.52
O=C(Nc1ccc(Br)cc1)c1cc(Br)c(Cl)cc1O	2 (≈ 0.811 µg/mL)	4 (≈ 1.62 µg/mL)	32 (≈ 13 µg/mL)	32 (≈ 13 µg/mL)	4 (≈ 1.62 µg/mL)	8 (≈ 3.24 µg/mL)	8 (≈ 3.24 µg/mL)	8 (≈ 3.24 µg/mL)	8 (≈ 3.24 µg/mL)	8 (≈ 3.24 µg/mL)	10.8	2.71
O=C(Nc1ccc(Cl)c(Cl)c1)c1cc(Cl)c(Cl)cc1O	2 (≈ 0.702 µg/mL)	2 (≈ 0.702 µg/mL)	62.5 (≈ 21.9 µg/mL)	62.5 (≈ 21.9 µg/mL)	4 (≈ 1.4 µg/mL)	8 (≈ 2.81 µg/mL)	8 (≈ 2.81 µg/mL)	8 (≈ 2.81 µg/mL)	8 (≈ 2.81 µg/mL)	8 (≈ 2.81 µg/mL)	12.4	6.21
O=C(Nc1ccc(C(F)(F)F)cc1)c1cc(Cl)c(Cl)cc1O	2 (≈ 0.7 µg/mL)	2 (≈ 0.7 µg/mL)	62.5 (≈ 21.9 µg/mL)	62.5 (≈ 21.9 µg/mL)	4 (≈ 1.4 µg/mL)	8 (≈ 2.8 µg/mL)	8 (≈ 2.8 µg/mL)	4 (≈ 1.4 µg/mL)	8 (≈ 2.8 µg/mL)	8 (≈ 2.8 µg/mL)	9.87	4.94
O=C(Nc1cc(C(F)(F)F)cc(C(F)(F)F)c1)c1cc(Cl)c(Cl)cc1O	2 (≈ 0.836 µg/mL)	2 (≈ 0.836 µg/mL)	32 (≈ 13.4 µg/mL)	32 (≈ 13.4 µg/mL)	8 (≈ 3.34 µg/mL)	8 (≈ 3.34 µg/mL)	16 (≈ 6.69 µg/mL)	8 (≈ 3.34 µg/mL)	16 (≈ 6.69 µg/mL)	16 (≈ 6.69 µg/mL)	4.86	2.43
O=C(Nc1ccc(Br)cc1)c1cc(Br)ccc1O [DIBROMSALAN]	4 (≈ 1.48 µg/mL)	4 (≈ 1.48 µg/mL)	16 (≈ 5.94 µg/mL)	16 (≈ 5.94 µg/mL)	4 (≈ 1.48 µg/mL)	8 (≈ 2.97 µg/mL)	8 (≈ 2.97 µg/mL)	8 (≈ 2.97 µg/mL)	8 (≈ 2.97 µg/mL)	8 (≈ 2.97 µg/mL)	23.6	5.9
O=C(Nc1cc(C(F)(F)F)cc(C(F)(F)F)c1)c1cc(Cl)ccc1O [IMD-0354]	4 (≈ 1.53 µg/mL)	8 (≈ 3.07 µg/mL)	32 (≈ 12.3 µg/mL)	32 (≈ 12.3 µg/mL)	8 (≈ 3.07 µg/mL)	16 (≈ 6.14 µg/mL)	16 (≈ 6.14 µg/mL)	8 (≈ 3.07 µg/mL)	16 (≈ 6.14 µg/mL)	16 (≈ 6.14 µg/mL)	10.2	1.27
